The nature of test [1]: Her2 expression decrease, cell viability multiplex – SKBR3 breast tumor cells, AlphaScreen, ATP viability, primary screen (AID 461;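 active = Her2 level under about 52% in both replicate screens, with viability over 70% of control, limit read from the data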;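 as to Her2 level: lower value means less Her2 protein in the cells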;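 as to viability: percent of carrier control wells set as 100% viability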). The following applies: SKBR3 Her2 protein level, 18-24 h, measured here: SKBR3 viability, ATP luminescence, at 10 µM. (In Alpha technology, singlet oxygen from a donor bead excites a nearby acceptor bead.)
Test [2] deals with Receptor tyrosine-protein kinase erbB-2 (Homo sapiens) (UniProt P04626). Described as above. The note with it: 18-24 h, at 10 µM, stronger effect = lower value.
Test [3] is described as follows: reduced viability of SK-BR-3 breast cancer cells – cell-based, 24 h, human, pilot screen (AID 572;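 active = viability at or below 10% of carrier control in both of two separate runs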;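 also: compound exposure lasted between 18 and 24 h rather than exactly 24 h; 100% = carrier-treated control wells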). The note with it: SK-BR-3 viability, CellTiter-Glo luminescence, at 10 µM, stronger effect = lower value. A general note: ATP-based viability assays read luminescence as a measure of living cells.
Test [4] can be described thus: HUVEC growth inhibition – cell-based, human, primary screen (AID 575;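 active = viability at or below 30% in both replicate assays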;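 also: 100% = median of untreated cell wells with 0.1% DMSO on each plate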). The note with it: HUVEC proliferation, CellTiter-Glo luminescence, 72 h; at 10 µM; stronger effect = lower value. A digest of the protocol: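 Test system: HUVEC primary cells. Quantity: 1250 endothelial cells in each well. Dosing: single-point 10 µM, DMSO 0.1% final. Incubation: 72 h treatment at 37 °C. Measured by: CTG luminescence. Control set: DMSO cell controls and MePR drug controls. Plate: collagen-coated 384-well format.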

The nature of test [5]: H69AR cell proliferation blockers – human, duplicate replicates, primary screen (AID 580;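 active = viability at or under a set limit in both replicates, limit being median viability minus 3 SD, cut at about 48% in these data, passing the limit was not always enough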;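 also: 100% = mean luminescence of untreated wells and 0% = no signal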). The note with it: H69AR lung tumor cells viability, ATP luminescence, 72 h; at 10 µM; stronger effect = lower value.
The nature of test [6]: MRP1 drug-resistance reversers in H69AR cells – cell-based, doxorubicin co-treatment, pilot screen (AID 601;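 active = viability loss from added drug above about 55%, and viability with drug at most 40%, in both replicates, limit read from the data, passing the limit was not always enough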). The note with it: CellTiter-Glo, 72 h, at 10 µM; for differential viability (reversal): stronger effect = higher value.
Test [7] in a line: yeast transport mutant growth inhibition pilot in 384-well plates, post-Golgi transport modulator project (AID 636; in the data active = inhibition above about 31%). The note with it: absorbance 615 nm, about 18 h, stronger effect = higher value.
Test [8] can be described thus: growth suppression of yeast trafficking mutant, preliminary HTS, modulators of trafficking downstream of Golgi apparatus project, 1536-format plate, OD 615 nm (AID 637). The following applies: yeast transport mutant growth, absorbance 615 nm, 18 h; stronger effect = higher value.
Where [9] appears, read: H69AR cells + 2 uM doxorubicin, measured here: viability with 2 uM doxorubicin, stronger effect = lower value.
The mark [10] stands for this setting: H69AR cells, compound alone cytotoxicity.

SMILES strings stand for the structures. Active and inactive are the calls of the source. Rule as the data show it, unless noted: active = inhibition above about 30%; inactive = the rest.

Sequence of Receptor tyrosine-protein kinase erbB-2 (Homo sapiens) (P04626 whole entry, looked up): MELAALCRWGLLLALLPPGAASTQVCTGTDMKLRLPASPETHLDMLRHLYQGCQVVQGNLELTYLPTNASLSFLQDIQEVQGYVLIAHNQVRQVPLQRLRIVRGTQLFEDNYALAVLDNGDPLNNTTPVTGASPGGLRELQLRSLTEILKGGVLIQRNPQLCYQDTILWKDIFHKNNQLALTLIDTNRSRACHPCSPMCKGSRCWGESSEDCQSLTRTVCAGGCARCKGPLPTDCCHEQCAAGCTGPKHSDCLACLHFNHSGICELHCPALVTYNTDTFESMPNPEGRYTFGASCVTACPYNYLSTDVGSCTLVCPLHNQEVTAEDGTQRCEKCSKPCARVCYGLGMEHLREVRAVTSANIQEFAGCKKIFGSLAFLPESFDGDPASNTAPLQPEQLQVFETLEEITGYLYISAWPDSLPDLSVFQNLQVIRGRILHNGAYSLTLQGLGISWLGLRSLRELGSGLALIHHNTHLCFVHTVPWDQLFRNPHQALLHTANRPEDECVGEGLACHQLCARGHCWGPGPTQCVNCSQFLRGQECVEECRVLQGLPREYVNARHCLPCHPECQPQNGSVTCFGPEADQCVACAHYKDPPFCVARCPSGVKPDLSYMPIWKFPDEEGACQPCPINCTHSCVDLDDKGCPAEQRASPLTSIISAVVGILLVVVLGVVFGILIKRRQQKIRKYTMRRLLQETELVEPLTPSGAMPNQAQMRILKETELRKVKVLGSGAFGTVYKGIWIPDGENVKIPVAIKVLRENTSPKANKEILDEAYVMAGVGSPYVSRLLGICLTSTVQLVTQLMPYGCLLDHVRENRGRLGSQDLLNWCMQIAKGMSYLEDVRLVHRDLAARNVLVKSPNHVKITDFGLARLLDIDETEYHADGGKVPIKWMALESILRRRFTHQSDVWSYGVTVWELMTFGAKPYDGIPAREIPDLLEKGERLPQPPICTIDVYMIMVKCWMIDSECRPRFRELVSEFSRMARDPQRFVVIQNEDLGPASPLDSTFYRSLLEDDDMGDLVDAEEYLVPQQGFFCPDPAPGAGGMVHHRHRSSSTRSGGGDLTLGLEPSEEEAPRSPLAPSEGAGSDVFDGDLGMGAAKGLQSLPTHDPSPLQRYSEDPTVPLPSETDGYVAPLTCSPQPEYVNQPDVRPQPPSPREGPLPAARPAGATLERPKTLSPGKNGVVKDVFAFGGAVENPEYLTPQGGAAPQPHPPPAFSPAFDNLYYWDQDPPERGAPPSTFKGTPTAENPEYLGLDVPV

As to `CCOC(=O)c1ccccc1NC(=O)COC(=O)C1=COCCO1`, the viability – broadly, a read-out of living cells in per cent, often relative to untreated cells – is 98.5% in test [1]; 98.5% (inactive) in test [3]; 96.7% (inactive) in test [4]; 88.7% (inactive) in test [5]; 102% in test [6] (setting [9]); 88.7% in test [6] (setting [10]). The Her2 level in test [2] is 92% (inactive). Moreover, the differential viability (reversal) in test [6] (H69AR cells + 2 uM doxorubicin) was -13.3% (inactive). The inhibition (commonly the drop in the measured response relative to a control, in per cent) in test [7] was -5.81% (inactive); in test [8] it was 3% (inactive).
With `COc1ccc(NC(=O)CN2CCN(S(=O)(=O)c3ccc(Cl)cc3)CC2)cc1`, the viability is 92% in test [1]; 92% (inactive) in test [3]; 88% (inactive) in test [4]; 81.8% (inactive) in test [5]; 93.1% in test [6] (setting [9]); 81.8% in test [6] (setting [10]). For the same compound, the Her2 level in test [2] is 76% (inactive). The differential viability (reversal) in test [6] (H69AR cells + 2 uM doxorubicin) is -11.3% (inactive). The inhibition in test [7] is -6.18% (inactive); in test [8], -11% (inactive).
`Cc1ccc(S(=O)(=O)N(CC(=O)N2CCOCC2)CC(=O)N2CCOCC2)cc1`: the viability in test [1] was 104%; in test [3], 104% (inactive); in test [4], 110% (inactive); in test [5], 107% (inactive); in test [6] (setting [9]) it was 101%; in test [6] (setting [10]), 107%. The Her2 level in test [2] was 87% (inactive). In addition, in test [6] (H69AR cells + 2 uM doxorubicin), the differential viability (reversal) is 5.66% (inactive). Besides, the inhibition in test [7] was -4.87% (inactive); in test [8], 3.17% (inactive).
For `CCOC(=O)c1c(C)oc2ccc(OCC(=O)N(CC)CC)cc12`, the viability is 85.5% in test [1]; 85.5% (inactive) in test [3]; 101% (inactive) in test [4]; 101% (inactive) in test [5]; 97.2% in test [6] (setting [9]); 101% in test [6] (setting [10]). Besides, the Her2 level in test [2] is 85% (inactive). For the same compound, the differential viability (reversal) in test [6] (H69AR cells + 2 uM doxorubicin) was 3.73% (inactive). Moreover, the inhibition is -5.26% (inactive) in test [7] and -0.32% (inactive) in test [8].
Turning to `O=C(NCc1cccnc1)c1cn(CCc2ccccc2)nn1`, the viability in test [1] is 99.5%; in test [3], 99.5% (inactive); in test [4], 130% (inactive); in test [5] it was 109% (inactive); in test [6] (setting [9]) it was 89%; in test [6] (setting [10]), 109%. In addition, in test [2], the Her2 level was 93% (inactive). The differential viability (reversal) in test [6] (H69AR cells + 2 uM doxorubicin) was 20.4% (inactive). The inhibition in test [7] is -5.27% (inactive); in test [8] it was 4.33% (inactive).
As to `Cc1ccccc1NC(=O)Cc1nnc(SCC(=O)N2CCN(c3ccccc3)CC2)n1C`, the viability in test [1] was 110%; in test [3] it was 110% (inactive); in test [4], 101% (inactive); in test [5] it was 98.2% (inactive); in test [6] (setting [9]) it was 92.5%; in test [6] (setting [10]) it was 98.2%. Also, the Her2 level in test [2] was 108% (inactive). Besides, the differential viability (reversal) in test [6] (H69AR cells + 2 uM doxorubicin) was 5.74% (inactive). The inhibition is -5.53% (inactive) in test [7] and -6.67% (inactive) in test [8].
For the compound `CCN(CC)C(=O)CSc1nc2ccccc2c(=O)n1CCC(=O)NCc1ccc(F)cc1`, the viability in test [1] was 93%; in test [3], 93% (inactive); in test [4] it was 98.3% (inactive); in test [5], 92.7% (inactive); in test [6] (setting [9]), 89.6%; in test [6] (setting [10]), 92.7%. Further, in test [2], the Her2 level was 105% (inactive). Moreover, in test [6] (H69AR cells + 2 uM doxorubicin), the differential viability (reversal) is 3.08% (inactive). Besides, the inhibition in test [7] is 4.34% (inactive); in test [8], 20.2% (inactive).
Turning to `CCOC(=O)c1nnn(-c2nonc2N)c1CN1CCc2ccccc2C1`, the viability was 102% in test [1]; 102% (inactive) in test [3]; 96.4% (inactive) in test [4]; 91.7% (inactive) in test [5]; 91.7% in test [6] (setting [9]); 91.7% in test [6] (setting [10]). Moreover, the Her2 level in test [2] was 93% (inactive). In addition, the differential viability (reversal) in test [6] (H69AR cells + 2 uM doxorubicin) is -0.015% (inactive). For the same compound, the inhibition in test [7] was -0.13% (inactive); in test [8] it was -3.02% (inactive).
For `Cc1ccc(-n2ncc3c(=O)n(CC(=O)NC4CCCCC4)cnc32)cc1C`, the viability in test [1] is 105%; in test [3], 105% (inactive); in test [4], 92.7% (inactive); in test [5], 87.4% (inactive); in test [6] (setting [9]), 85.8%; in test [6] (setting [10]), 87.4%. Further, the Her2 level in test [2] is 108% (inactive). For the same compound, the differential viability (reversal) in test [6] (H69AR cells + 2 uM doxorubicin) was 1.56% (inactive). Besides, the inhibition is -3.68% (inactive) in test [7] and -1.13% (inactive) in test [8].
For the compound `CCCC(=O)Nc1ccc(NC(=O)C2CC2)cn1`, the viability in test [1] was 108%; in test [3] it was 108% (inactive); in test [4], 105% (inactive); in test [5], 102% (inactive); in test [6] (setting [9]), 95.4%; in test [6] (setting [10]) it was 102%. In addition, in test [2], the Her2 level was 112% (inactive). The differential viability (reversal) in test [6] (H69AR cells + 2 uM doxorubicin) was 6.95% (inactive). Moreover, the inhibition is -1.73% (inactive) in test [7] and 5% (inactive) in test [8].
With `Cc1nc(Nc2nc(=O)c3ccccc3n2C)nc2c(C)cccc12`, the viability was 122% in test [1]; 122% (inactive) in test [3]; 89.5% (inactive) in test [4]; 86.1% (inactive) in test [5]; 99% in test [6] (setting [9]); 86.1% in test [6] (setting [10]). Also, the Her2 level in test [2] is 98% (inactive). Also, the differential viability (reversal) in test [6] (H69AR cells + 2 uM doxorubicin) was -12.9% (inactive). Moreover, the inhibition was -2.89% (inactive) in test [7] and 2.54% (inactive) in test [8].
On to `O=[n+]1c2c(n([O-])c3cc(F)c(N4CCCC4)cc31)CCC2`, for which the viability is 101% in test [1]; 101% (inactive) in test [3]; 90.6% (inactive) in test [4]; 74% (inactive) in test [5]; 68.4% in test [6] (setting [9]); 74% in test [6] (setting [10]). Besides, in test [2], the Her2 level was 86.5% (inactive). Moreover, the differential viability (reversal) in test [6] (H69AR cells + 2 uM doxorubicin) was 5.59% (inactive). Also, the inhibition in test [7] was -2.57% (inactive); in test [8], 1.9% (inactive).
With `Cc1nnc(N2C(=O)c3oc4ccccc4c(=O)c3C2c2ccco2)s1` (stereo not given), the viability was 93% in test [1]; 93% (inactive) in test [3]; 115% (inactive) in test [4]; 95.2% (inactive) in test [5]; 85.6% in test [6] (setting [9]); 95.2% in test [6] (setting [10]). The Her2 level in test [2] was 99.5% (inactive). Besides, in test [6] (H69AR cells + 2 uM doxorubicin), the differential viability (reversal) is 9.59% (inactive). Moreover, the values for the inhibition in test [7] and in test [8] were -1.54% (inactive) and 0.83% (inactive), respectively.
For `CCOC(=O)CC12CN3CN(C1)CC(CC(=O)OCC)(C3)C2=O`, the viability in test [1] is 94%; in test [3] it was 94% (inactive); in test [4], 89.1% (inactive); in test [5] it was 98.3% (inactive); in test [6] (setting [9]), 94.7%; in test [6] (setting [10]), 98.3%. Further, the Her2 level in test [2] was 86% (inactive). Moreover, the differential viability (reversal) in test [6] (H69AR cells + 2 uM doxorubicin) was 3.54% (inactive). The inhibition was -5.95% (inactive) in test [7] and 0.49% (inactive) in test [8].
On to `O=C(Cn1cnc2c(nnn2-c2ccc(F)cc2)c1=O)N1CCCc2ccccc21`, for which the viability in test [1] is 101%; in test [3], 101% (inactive); in test [4] it was 90.5% (inactive); in test [5] it was 103% (inactive); in test [6] (setting [9]) it was 86.6%; in test [6] (setting [10]), 103%. The Her2 level in test [2] is 117% (inactive). Besides, in test [6] (H69AR cells + 2 uM doxorubicin), the differential viability (reversal) was 16.3% (inactive). Also, the inhibition in test [7] is -9.59% (inactive); in test [8] it was -2.7% (inactive).
As for `Cc1cccc(-n2c(Cc3cc(=O)[nH]c(=O)[nH]3)nnc2SCC(=O)NCc2ccco2)c1`, the viability is 99.5% in test [1]; 99.5% (inactive) in test [3]; 108% (inactive) in test [4]; 111% (inactive) in test [5]; 97.1% in test [6] (setting [9]); 111% in test [6] (setting [10]). Further, the Her2 level in test [2] is 89.5% (inactive). Moreover, the differential viability (reversal) in test [6] (H69AR cells + 2 uM doxorubicin) is 13.9% (inactive). In addition, the inhibition was -7.07% (inactive) in test [7] and 4.19% (inactive) in test [8].

These data come from PubChem BioAssay.
